Activity calls are given as the source filed them. The calls are words filed in the database; no cut-off is given here.
Assays:
[1] = molecular target: Histone deacetylase 1 (Mus musculus) (UniProt O09106); test: Effect on HDAC1 nuclear localization in LPS/IFNgamma-stimulated mouse RAW264.7 cells preincubated for 20 hrs followed by LPS/IFNgamma stimulation and measured after 1 hr by Western blot analysis; assay type: cell-based
How it was run: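 RAW 264.7 cells treated for 20 h, then 1 h LPS/IFNγ, and fractionated into nuclear and cytosolic parts. Fractions immunoblotted, with PARP-1 and β-actin as internal controls. Densitometry with vehicle control set at 100%. Mean ± SD of 3–4 independent experiments.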

[2] = tested on: Lung; test: Antiinflammatory activity in C57bl/6 mouse precision-cut lung slices assessed as effect on LPS/IFNgamma-induced HDAC3 gene expression at 1 to 10 uM preincubated for 20 hrs followed by LPS/IFNgamma stimulation and measured after 4 hrs by RT-qPCR analysis; assay type: functional, tissue-based; conditions: dose 1-10 µM, time 24.0 hrs
[3] = tested on: HASMC; test: Antiinflammatory activity in HASMC cells assessed as effect on LPS/IFNgamma-induced IL-1beta gene expression at 2 uM […] by RT-qPCR analysis; assay type: functional, cell-based; conditions: Homo sapiens
How it was run: (§1)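 HBE cells (passage 73–103) or immortalized hASM cells (2–3 donors, passage 27–35), serum-starved. Then 2 μM RGFP966 for 20 h, with LPS/IFNγ for the last 4 h. Total RNA isolated; RT-qPCR by 2−ΔΔCt, fold change versus LPS/IFNγ control. Mean ± SD of 3–5 independent experiments.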

[4] = tested on: Lung; test: Antiinflammatory activity in C57bl/6 mouse precision-cut lung slices assessed as upregulation of LPS/IFNgamma-induced IkappaBalpha gene expression at 1 to 10 uM preincubated for 20 hrs followed by LPS/IFNgamma stimulation and measured after 4 hrs by RT-qPCR analysis; assay type: functional, tissue-based; conditions: dose 1-10 µM, time 24.0 hrs
[5] = tested on: RAW264.7; test: Antiinflammatory activity in mouse RAW264.7 cells assessed as effect on LPS/IFNgamma-induced IL-10 gene expression at 1 uM preincubated for 20 hrs followed by LPS/IFNgamma stimulation and measured after 4 hrs by RT-qPCR analysis; assay type: functional, cell-based; conditions: time 24.0 hrs
How it was run: (§2)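 RAW 264.7 macrophages in DMEM/10% FBS received 1 μM RGFP966 for 20 h, with LPS/IFNγ for the last 4 h. Washed with cold DPBS, total RNA isolated, integrity checked by 28S/18S. RT-qPCR by comparative Ct (2−ΔΔCt), fold change versus LPS/IFNγ control. Mean ± SD of 3–5 independent experiments.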

[6] = tested on: RAW264.7; test: Antiinflammatory activity in mouse RAW264.7 cells assessed as down regulation of LPS/IFNgamma-induced IL-1beta gene expression at 1 uM preincubated for 20 hrs followed by LPS/IFNgamma stimulation and measured after 4 hrs by RT-qPCR analysis; assay type: functional, cell-based; conditions: time 24.0 hrs; how it was run: as §2
[7] = tested on: RAW264.7; test: Antiinflammatory activity in LPS/IFNgamma-stimulated mouse RAW264.7 cells assessed as reduction in HDAC1 expression preincubated for 20 hrs followed by LPS/IFNgamma stimulation and measured after 4 hrs by Western blot analysis; assay type: functional, cell-based; conditions: time 24.0 hrs
How it was run: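 RAW 264.7 cells were LPS/IFNγ-stimulated after inhibitor exposure, then lysed in Hepes/Triton buffer containing DTT, butyrate and protease inhibitors, freeze-thawed and cleared. Immunoblot with milk blocking and overnight primary antibody at 4 °C. Densitometry normalized to β-actin, LPS/IFNγ control set at 100%. Mean ± SD of 4 independent experiments.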

[8] = tested on: RAW264.7; test: Antiinflammatory activity in LPS/IFNgamma-stimulated mouse RAW264.7 cells assessed as effect on HDAC1 mRNA expression preincubated for 20 hrs followed by LPS/IFNgamma stimulation and measured after 4 hrs by RT-qPCR analysis; assay type: functional, cell-based; conditions: time 24.0 hrs
[9] = tested on: Lung; test: Antiinflammatory activity in C57bl/6 mouse precision-cut lung slices assessed as down regulation of LPS/IFNgamma-induced iNOS gene expression at 1 to 10 uM preincubated for 20 hrs followed by LPS/IFNgamma stimulation and measured after 4 hrs by RT-qPCR analysis; assay type: functional, tissue-based; conditions: dose 1-10 µM, time 24.0 hrs
How it was run: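 PCLS, 250 μm thick, cut from agarose-filled lungs of male C57bl/6 mice (24–28 g, 8–10 weeks). Three slices per well at 37 °C, 5% CO2. Slices received RGFP966 at 1 and 10 μM final for 20 h, with 10 ng/ml LPS and 10 ng/ml IFNγ stimulation. RNA isolated; RT-qPCR fold change versus LPS/IFNγ control by 2−ΔΔCt. Mean ± SD, n = 3–5.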

[10] = molecular target: T1, Histone deacetylase 3 (Mus musculus) (UniProt O88895); test: Inhibition of HDAC3 in mouse RAW264.7 cells assessed as effect on histone H4 peptide (GKGGKGLGKGGAKR) acetylation measured after 20 hrs by LC-MS/MS analysis; assay type: cell-based
T1 sequence (whole entry): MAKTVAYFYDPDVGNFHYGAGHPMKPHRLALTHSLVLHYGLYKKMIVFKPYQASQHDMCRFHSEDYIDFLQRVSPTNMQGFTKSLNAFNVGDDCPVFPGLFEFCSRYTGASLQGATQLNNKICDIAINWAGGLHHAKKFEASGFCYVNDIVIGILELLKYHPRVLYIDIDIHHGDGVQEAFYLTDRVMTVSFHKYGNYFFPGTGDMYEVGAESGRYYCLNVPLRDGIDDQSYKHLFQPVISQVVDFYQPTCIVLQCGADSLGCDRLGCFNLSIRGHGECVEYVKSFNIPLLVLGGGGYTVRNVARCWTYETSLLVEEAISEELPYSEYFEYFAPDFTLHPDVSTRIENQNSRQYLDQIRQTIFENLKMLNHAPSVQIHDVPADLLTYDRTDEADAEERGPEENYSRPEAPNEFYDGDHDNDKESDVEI
How it was run: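 Histones from RAW 264.7 (20 h treatment) run on 15% SDS-PAGE (7 μg), Coomassie-stained H3/H4 bands excised, destained, and chemically acetylated with acetic anhydride-d6 in 1 M ammonium bicarbonate; endogenous lysine acetylation ratio derived by mass spectrometry from deuterated versus non-deuterated acetyl mass difference.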

[11] = tested on: HASMC; test: Cytotoxicity against HASMC cells assessed as reduction in cell viability at 2 uM measured after 20 hrs by MTS assay; assay type: toxicity, cell-based; conditions: human
How it was run: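 MTS viability assay. RAW 264.7 cells seeded at 25,000 cells/cm2; HBE and hASM cells at 70% confluency and serum-starved for 24 h. Exposure for 20 h with LPS/IFNγ stimulation. MTS reagent added for 1 h at 37 °C in the dark, absorbance read at 490 nm. LPS/IFNγ-stimulated cells without inhibitor set at 100%.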

[12] = molecular target: T1, Histone deacetylase 3 (Mus musculus); test: Inhibition of HDAC3 in mouse RAW-Blue cells assessed as effect on NF-kappaB p65 transcriptional activity measured after 16 hrs by SEAP reporter gene assay; assay type: cell-based
How it was run: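 RAW-Blue cells (RAW 264.7-derived, stably expressing an NF-κB/AP-1-inducible secreted embryonic alkaline phosphatase) exposed to inhibitor for 20 h total, with 10 ng/ml LPS plus 10 ng/ml IFNγ added for the final 4 h. Supernatant mixed with QUANTI-Blue medium, 37 °C 1–2 h in the dark, absorbance 630 nm; reported as % of control.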

[13] = tested on: Lung; test: Antiinflammatory activity in C57bl/6 mouse precision-cut lung slices assessed as effect on LPS/IFNgamma-induced HDAC2 gene expression at 1 to 10 uM preincubated for 20 hrs followed by LPS/IFNgamma stimulation and measured after 4 hrs by RT-qPCR analysis; assay type: functional, tissue-based; conditions: dose 1-10 µM, time 24.0 hrs
[14] = tested on: HBE; test: Antiinflammatory activity in HBE cells assessed as effect on LPS/IFNgamma-induced IL-10 gene expression at 2 uM […] by RT-qPCR analysis; assay type: functional, cell-based; conditions: Homo sapiens; how it was run: as §1

Sequence of Histone deacetylase 1 (Mus musculus) (O09106 whole entry): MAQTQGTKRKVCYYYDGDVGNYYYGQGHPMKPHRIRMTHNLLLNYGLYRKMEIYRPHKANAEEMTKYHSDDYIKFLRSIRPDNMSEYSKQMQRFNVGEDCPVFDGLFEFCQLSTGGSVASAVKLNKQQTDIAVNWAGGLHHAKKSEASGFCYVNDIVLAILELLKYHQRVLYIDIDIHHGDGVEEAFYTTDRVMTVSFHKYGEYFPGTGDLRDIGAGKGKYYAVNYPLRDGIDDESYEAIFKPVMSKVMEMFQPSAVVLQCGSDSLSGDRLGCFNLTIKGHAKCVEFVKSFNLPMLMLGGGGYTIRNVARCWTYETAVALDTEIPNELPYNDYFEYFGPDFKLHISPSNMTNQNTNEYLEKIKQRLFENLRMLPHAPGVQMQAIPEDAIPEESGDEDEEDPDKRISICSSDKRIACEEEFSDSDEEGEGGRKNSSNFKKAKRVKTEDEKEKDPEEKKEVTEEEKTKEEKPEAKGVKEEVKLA

Nc1cc(F)ccc1NC(=O)/C=C/c1cnn(C/C=C/c2ccccc2)c1
Activity [1]: inactive | Activity [2]: inactive | Activity [3]: inactive | Activity [4]: Active | Activity [5]: inactive | Activity [6]: Active | Activity [7]: Active | Activity [8]: inactive | Activity [9]: Active | inhibition [10]: inactive | Activity [11]: Non-Toxic | inhibition [12]: inactive | Activity [13]: inactive | Activity [14]: inactive

From ChEMBL document CHEMBL5653624 (Biochem Pharmacol, 2016)
